The source made the active and inactive calls. No cut-off for these calls is given here.
How the values were obtained:
[1] = system: Cerebellum; test: Biodistribution in Sprague-Dawley rat cerebellum assessed as increase in uptake at 0.07 to 0.11 nmol, iv pre-treated with 3 mg/kg of SB269970 measured up to 90 mins by HPLC analysis relative to control; assay type: ADME, organism-based; design: dose 3 mg/kg, route intravenous; conditions: in vivo
Procedure, shortened: (§1)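 PET blocking study in male Sprague–Dawley rats under isoflurane. SB269970 3 mg/kg, in saline with 10% ethanol and 5% polysorbate 80, was given 1 min before intravenous tracer. A 90-min 3D list-mode scan (350–750 keV) followed. Regional decay-corrected SUV time-activity curves were compared with baseline animals; n = 3 per group.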

[2] = system: Rattus norvegicus; test: Biodistribution in Sprague-Dawley rat frontal cortex assessed as increase in uptake at 0.07 to 0.11 nmol, iv pre-treated with 3 mg/kg of SB269970 measured up to 90 mins by HPLC analysis relative to control; assay type: ADME, organism-based; design: dose 3 mg/kg, route intravenous; conditions: in vivo; procedure, shortened: as §1
[3] = system: Hippocampus; test: Biodistribution in Sprague-Dawley rat hippocampus assessed as increase in uptake at 0.07 to 0.11 nmol, iv pre-treated with 3 mg/kg of SB269970 measured up to 90 mins by HPLC analysis relative to control; assay type: ADME, organism-based; design: dose 3 mg/kg, route intravenous; conditions: in vivo; procedure, shortened: as §1
[4] = Drug metabolism in Sprague-Dawley rat brain assessed as intact form at 0.07 to 0.11 nmol, iv after 15 mins by HPLC analysis; assay type: ADME, organism-based; conditions: read-out: Stability
Procedure, shortened: (§2)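 At 15 and 60 min after intravenous tracer, rat plasma and brain were taken. Brain was homogenized in ice-cold MeCN/H2O (1:1) and centrifuged 15,000 rpm, 2 min, 4 °C. Supernatants were run on radio-HPLC (C18, 4.6 × 250 mm; MeCN/H2O/TFA 4/6/0.05; 1.0 mL/min). Intact fraction = decay-corrected tracer peak area / total peak area × 100.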

[5] = n-Octanol-sodium phosphate buffer partition coefficient, log D of the compound at pH 7.4 by shake flask method; assay type: physicochemical
Procedure, shortened: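 Shake flask: [11C]tracer (about 150,000 cpm) was mixed with n-octanol (3.0 g) and 0.1 M sodium phosphate-buffered saline, pH 7.40 (3.0 g). The mix was vortexed 3 min at room temperature and centrifuged 3500 rpm for 5 min; n = 3.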

[6] = system: Thalamus; test: Biodistribution in Sprague-Dawley rat thalamus assessed as increase in uptake at 0.07 to 0.11 nmol, iv pre-treated with 3 mg/kg of SB269970 measured up to 90 mins by HPLC analysis relative to control; assay type: ADME, organism-based; design: dose 3 mg/kg, route intravenous; conditions: in vivo; procedure, shortened: as §1
[7] = Drug metabolism in Sprague-Dawley rat brain assessed as intact form at 0.07 to 0.11 nmol, iv after 60 mins by HPLC analysis; assay type: ADME, organism-based; conditions: read-out: Stability; procedure, shortened: as §2
[8] = Drug metabolism in Sprague-Dawley rat plasma assessed as intact form at 0.07 to 0.11 nmol, iv after 60 mins by HPLC analysis; assay type: ADME, organism-based; conditions: read-out: Stability; procedure, shortened: as §2
[9] = Drug metabolism in Sprague-Dawley rat plasma assessed as intact form at 0.07 to 0.11 nmol, iv after 15 mins by HPLC analysis; assay type: ADME, organism-based; conditions: read-out: Stability; procedure, shortened: as §2
[10] = system: Brain; test: Biodistribution in Sprague-Dawley rat brain at 0.07 to 0.11 nmol, iv after 3 to 5 mins by HPLC analysis; assay type: ADME, organism-based; conditions: in vivo
Procedure, shortened: (§3)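 Small-animal PET in male Sprague–Dawley rats (220–240 g, 7 weeks) under isoflurane (5% induction, 1–2% maintenance). A 90-min 3D list-mode emission scan (350–750 keV) started immediately after intravenous tracer injection, framed 4 × 1, 8 × 2, 14 × 5 min. Regional uptake was decay-corrected to injection time and expressed as SUV normalized to injected radioactivity and body weight; n = 3.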

[11] = system: Brain; test: Biodistribution in Sprague-Dawley rat brain at 0.07 to 0.11 nmol, iv after 90 mins by HPLC analysis; assay type: ADME, organism-based; conditions: in vivo, 1.5 h; procedure, shortened: as §3
[12] = target: 5-hydroxytryptamine receptor 7 (Rattus norvegicus) (UniProt P32305); test: Binding affinity to 5-HT7 in Sprague-Dawley rat pons/medulla at 1 nM after 30 mins by autoradiography; conditions: tested as the 11C-labelled form
Procedure, shortened: (§4)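 Frozen sagittal male Sprague–Dawley rat brain sections were preincubated 3 × 5 min in 50 mM Tris–HCl, pH 7.4, at room temperature. They were then incubated 30 min at room temperature in fresh buffer with 1 nM [11C]tracer, alone or with unlabeled ligand or SB269970 added to define specific binding. Sections were washed 3 × 5 min in cold buffer, dipped in cold water and air-dried. Imaging-plate photo-stimulated luminescence was read in regions of interest; n = 4.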

[13] = target: 5-hydroxytryptamine receptor 7 (Rattus norvegicus) (UniProt P32305); test: Binding affinity to 5-HT7 in Sprague-Dawley rat brain assessed as reduction in total radioactivity at 1 nM after 30 mins by autoradiography in presence of unlabelled compound; conditions: tested as the 11C-labelled form; procedure, shortened: as §4
[14] = target: T1, 5-hydroxytryptamine receptor 1A (Rattus norvegicus) (UniProt P19327); test: Binding affinity to 5-HT1A in Sprague-Dawley rat hippocampus after 30 mins by autoradiography; assay type: tissue-based
T1 sequence (whole entry): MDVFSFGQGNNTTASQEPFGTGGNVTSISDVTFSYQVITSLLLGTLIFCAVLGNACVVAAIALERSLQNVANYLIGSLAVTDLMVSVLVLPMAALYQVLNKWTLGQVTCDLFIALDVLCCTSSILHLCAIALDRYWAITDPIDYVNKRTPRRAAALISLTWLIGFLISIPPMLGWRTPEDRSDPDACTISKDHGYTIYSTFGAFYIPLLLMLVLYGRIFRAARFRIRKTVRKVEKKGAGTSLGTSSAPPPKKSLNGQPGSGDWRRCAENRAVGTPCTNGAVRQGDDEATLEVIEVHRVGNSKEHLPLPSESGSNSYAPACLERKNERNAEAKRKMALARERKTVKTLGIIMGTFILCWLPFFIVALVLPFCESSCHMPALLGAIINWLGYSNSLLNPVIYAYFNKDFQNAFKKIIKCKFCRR

[15] = target: 5-hydroxytryptamine receptor 7 (Rattus norvegicus, UniProt P32305); test: Binding affinity to 5-HT7 in rat brain; assay type: tissue-based
[16] = target: 5-hydroxytryptamine receptor 7 (Rattus norvegicus) (UniProt P32305); test: Binding affinity to 5-HT7 in Sprague-Dawley rat brain assessed as reduction in total radioactivity at 1 nM after 30 mins by autoradiography in presence of SB269970; conditions: tested as the 11C-labelled form; procedure, shortened: as §4
[17] = target: 5-hydroxytryptamine receptor 7 (Rattus norvegicus) (UniProt P32305); test: Binding affinity to 5-HT7 in Sprague-Dawley rat cerebellum at 1 nM after 30 mins by autoradiography; conditions: tested as the 11C-labelled form; procedure, shortened: as §4
[18] = target: 5-hydroxytryptamine receptor 7 (Rattus norvegicus) (UniProt P32305); test: Binding affinity to 5-HT7 in Sprague-Dawley rat thalamus at 1 nM after 30 mins by autoradiography; conditions: tested as the 11C-labelled form; procedure, shortened: as §4
[19] = target: T1, 5-hydroxytryptamine receptor 1A (Rattus norvegicus); test: Binding affinity to 5-HT1A in Sprague-Dawley rat cerebral cortex at 1 nM after 30 mins by autoradiography; assay type: tissue-based; conditions: tested as the 11C-labelled form
[20] = target: 5-hydroxytryptamine receptor 7 (Rattus norvegicus) (UniProt P32305); test: Binding affinity to 5-HT7 in Sprague-Dawley rat straitum at 1 nM after 30 mins by autoradiography; conditions: tested as the 11C-labelled form; procedure, shortened: as §4
[21] = target: T1, 5-hydroxytryptamine receptor 1A (Rattus norvegicus); test: Binding affinity to 5-HT1A in Sprague-Dawley rat hippocampus at 1 nM after 30 mins by autoradiography; assay type: tissue-based; conditions: tested as the 11C-labelled form
[22] = target: T1, 5-hydroxytryptamine receptor 1A (Rattus norvegicus); test: Binding affinity to 5-HT1A in Sprague-Dawley rat frontal cortex after 30 mins by autoradiography; assay type: tissue-based

5-hydroxytryptamine receptor 7 (Rattus norvegicus), sequence (P32305 whole entry): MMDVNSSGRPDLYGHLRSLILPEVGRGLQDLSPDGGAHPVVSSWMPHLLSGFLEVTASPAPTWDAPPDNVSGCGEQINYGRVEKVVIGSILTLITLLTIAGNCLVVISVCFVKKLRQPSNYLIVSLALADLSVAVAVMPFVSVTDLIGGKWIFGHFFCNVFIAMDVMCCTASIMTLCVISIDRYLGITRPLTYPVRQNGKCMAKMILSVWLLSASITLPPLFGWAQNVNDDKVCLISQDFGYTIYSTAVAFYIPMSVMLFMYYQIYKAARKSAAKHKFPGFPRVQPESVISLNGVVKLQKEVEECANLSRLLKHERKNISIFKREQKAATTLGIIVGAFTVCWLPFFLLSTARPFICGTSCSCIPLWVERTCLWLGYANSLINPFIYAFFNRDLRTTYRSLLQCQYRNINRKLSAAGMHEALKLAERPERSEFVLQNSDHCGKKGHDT
5-hydroxytryptamine receptor 7, sequence (P32305 whole entry): as above

Question: Which “fold change (FC)” value [1] does the source give for `[11CH3]Oc1ccc(-c2ccccc2N2CCNCC2)cc1` here?
Answer: 2

Question: And the “fold change (FC)” value [2]?
Answer: 2

Question: What about the “fold change (FC)” value [3] of the same compound?
Answer: 2

Question: What about the remaining at 0.25 h [4] of the same compound?
Answer: 91%

Question: And the logD [5]?
Answer: 1.67

Question: And the “fold change (FC)” value [6]?
Answer: 2

Question: And the remaining at 1 h [7]?
Answer: 69%

Question: What about the remaining at 1 h [8] of the same compound?
Answer: 30%

Question: What about the remaining at 0.25 h [9] of the same compound?
Answer: 51%

Question: What about the SUV [10] of the same compound?
Answer: 1.2

Question: And the Drug uptake [11]?
Answer: 20%

Question: Which results are given for `COc1ccc(-c2ccccc2N2CCNCC2)cc1`?
Answer: Activity [12]: Active; Activity [13]: inactive; Bmax [14]: 5 nM; Ki [15]: 2.6 nM; Activity [16]: inactive; Activity [17]: Active; Activity [18]: Active; Activity [19]: inactive; Activity [20]: Active; Activity [21]: inactive; Bmax [22]: 5 nM

— ChEMBL document CHEMBL2413032, “Synthesis and evaluation of 1-[2-(4-[(11)C]methoxyphenyl)phenyl]piperazine for imaging of the serotonin 5-HT7 receptor in the rat brain” (Bioorg Med Chem, 2013)
